Source: ChEMBL document CHEMBL1139007 (J Med Chem, 2006)

How the values were obtained:
[1] = biological target: T1, C-C chemokine receptor type 5 (Homo sapiens, UniProt P51681); test: Inhibition of replication of R5 HIV1 Ba-L in MOLT4/CCR5 cells; type: functional, cell-based; conditions: Human immunodeficiency virus 1, MOLT-4
Target sequence in this assay (P51681 whole entry, looked up): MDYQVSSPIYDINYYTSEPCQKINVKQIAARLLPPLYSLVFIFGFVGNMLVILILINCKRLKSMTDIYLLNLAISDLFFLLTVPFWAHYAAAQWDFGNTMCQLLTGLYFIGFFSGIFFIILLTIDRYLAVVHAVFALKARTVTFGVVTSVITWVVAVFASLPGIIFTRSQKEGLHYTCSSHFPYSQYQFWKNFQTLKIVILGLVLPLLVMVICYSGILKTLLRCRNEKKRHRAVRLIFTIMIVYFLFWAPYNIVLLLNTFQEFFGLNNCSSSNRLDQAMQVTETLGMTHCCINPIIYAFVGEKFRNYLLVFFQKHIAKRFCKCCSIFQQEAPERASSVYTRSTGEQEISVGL

[2] = biological target: T1, C-C chemokine receptor type 5; test: Displacement of [125I]RANTES from CCR5 expressed in CHO cells; type: cell-based
Target sequence in this assay (P51681 whole entry): as the sequence (P51681 whole entry, looked up) above

[3] = biological target: T1, C-C chemokine receptor type 5; conditions: Human immunodeficiency virus 1; Ba-L; MOLT-4; 5 nM
Target sequence in this assay (P51681 whole entry, looked up): as above

[4] = tested on: Human immunodeficiency virus 1; test: Inhibition of replication of R5 HIV1 CTV in PMBC; type: functional, organism-based; conditions: Human immunodeficiency virus 1, CTV
Procedure, shortened: (§1)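 PHA-stimulated PBMCs infected with clinical isolate (11-55 ng p24 per 4 × 10⁶ cells) for 4 h, washed to remove unadsorbed virus, then seeded at 2 × 10⁵ cells/well with a range of compound concentrations. On day 4 cells were split 1:2 into medium with the same compound level. IC50/IC90 for inhibition of replication; triplicate, repeated 3 or 4 times with PBMCs from different donors; means reported.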

[5] = tested on: Human immunodeficiency virus 1; test: Inhibition of replication of R5 HIV1 HKW in PMBC; type: functional, organism-based; conditions: Human immunodeficiency virus 1, HKW; procedure, shortened: as §1
[6] = tested on: Human immunodeficiency virus 1; test: Inhibition of replication of R5 HIV1 HNK in PMBC; type: functional, organism-based; conditions: Human immunodeficiency virus 1, HNK; procedure, shortened: as §1
[7] = tested on: Human immunodeficiency virus 1; test: Inhibition of replication of R5 HIV1 HTN in PMBC; type: functional, organism-based; conditions: Human immunodeficiency virus 1, HTN; procedure, shortened: as §1
[8] = tested on: Human immunodeficiency virus 1; test: Inhibition of replication of R5 HIV1 HHA in PMBC; type: functional, organism-based; conditions: Human immunodeficiency virus 1, HHA; procedure, shortened: as §1
[9] = tested on: Human immunodeficiency virus 1; test: Inhibition of replication of R5 HIV1 KK in PMBC; type: functional, organism-based; conditions: Human immunodeficiency virus 1, KK; procedure, shortened: as §1
[10] = Plasma concentration in Sprague-Dawley rat after 5 min at 1 mg/kg, iv; type: ADME, organism-based; set-up: dose 1 mg/kg, route intravenous
Procedure, shortened: (§2)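 Blood was drawn at set times (rat tail vein, dog cephalic vein, monkey femoral vein) and spun to plasma. Plasma was run on C8 HPLC, 1-min fractions counted by liquid scintillation.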

[11] = Plasma concentration in Beagle dog after 5 min at 1 mg/kg, iv; type: ADME, organism-based, Canis lupus familiaris; set-up: dose 1 mg/kg, route intravenous; procedure, shortened: as §2
[12] = Plasma concentration in cynomolgus monkey after 5 min at 1 mg/kg, iv; type: ADME, organism-based, Macaca fascicularis; set-up: dose 1 mg/kg, route intravenous; procedure, shortened: as §2
[13] = AUC (0-24h) in Sprague-Dawley rat at 1 mg/kg, iv; type: ADME, organism-based; set-up: time < 24 hr, dose 1 mg/kg, route intravenous; conditions: plasma; procedure, shortened: as §2
[14] = AUC (0-24h) in Beagle dog at 1 mg/kg, iv; type: ADME, organism-based, Canis lupus familiaris; set-up: time < 24 hr, dose 1 mg/kg, route intravenous; conditions: plasma; procedure, shortened: as §2
[15] = AUC (0-24h) in cynomolgus monkey at 1 mg/kg, iv; type: ADME, organism-based, Macaca fascicularis; set-up: time < 24 hr, dose 1 mg/kg, route intravenous; conditions: plasma; procedure, shortened: as §2
[16] = Half life in Sprague-Dawley rat plasma at 1 mg/kg, iv; type: ADME, organism-based; set-up: dose 1 mg/kg, route intravenous; procedure, shortened: as §2
[17] = Half life in Beagle dog plasma at 1 mg/kg, iv; type: ADME, organism-based, Canis lupus familiaris; set-up: dose 1 mg/kg, route intravenous; procedure, shortened: as §2
[18] = Half life in cynomolgus monkey plasma at 1 mg/kg, iv; type: ADME, organism-based, Macaca fascicularis; set-up: dose 1 mg/kg, route intravenous; procedure, shortened: as §2
[19] = Cmax in Sprague-Dawley rat plasma at 3 mg/kg, po; type: ADME, organism-based; set-up: dose 3 mg/kg, route oral
[20] = Cmax in Beagle dog plasma at 3 mg/kg, po; type: ADME, organism-based, Canis lupus familiaris; set-up: dose 3 mg/kg, route oral
[21] = Tmax in Sprague-Dawley rat plasma at 3 mg/kg, po; type: ADME, organism-based; set-up: dose 3 mg/kg, route oral
[22] = Tmax in Beagle dog plasma at 3 mg/kg, po; type: ADME, organism-based, Canis lupus familiaris; set-up: dose 3 mg/kg, route oral
[23] = Tmax in cynomolgus monkey plasma at 3 mg/kg, po; type: ADME, organism-based, Macaca fascicularis; set-up: dose 3 mg/kg, route oral
[24] = Cmax in cynomolgus monkey plasma at 3 mg/kg, po; type: ADME, organism-based, Macaca fascicularis; set-up: dose 3 mg/kg, route oral
[25] = AUC (0-24h) in Sprague-Dawley rat at 3 mg/kg, po; type: ADME, organism-based; set-up: time < 24 hr, dose 3 mg/kg, route oral; conditions: plasma
[26] = AUC (0-24h) in Beagle dog at 3 mg/kg, po; type: ADME, organism-based, Canis lupus familiaris; set-up: time < 24 hr, dose 3 mg/kg, route oral; conditions: plasma
[27] = AUC (0-24h) in cynomolgus monkey at 3 mg/kg, po; type: ADME, organism-based, Macaca fascicularis; set-up: time < 24 hr, dose 3 mg/kg, route oral; conditions: plasma
[28] = Bioavailability in Sprague-Dawley rat at 3 mg/kg, po; type: ADME, organism-based; conditions: in vivo
[29] = Bioavailability in Beagle dog at 3 mg/kg, po; type: ADME, organism-based, Canis lupus familiaris; conditions: in vivo
[30] = Bioavailability in cynomolgus monkey at 3 mg/kg, po; type: ADME, organism-based, Macaca fascicularis; conditions: in vivo
[31] = biological target: T2, C-C chemokine receptor type 1 (Homo sapiens, UniProt P32246); test: Displacement of [125I]RANTES from CCR1 expressed in CHO cells; type: cell-based
T2 sequence (P32246 whole entry): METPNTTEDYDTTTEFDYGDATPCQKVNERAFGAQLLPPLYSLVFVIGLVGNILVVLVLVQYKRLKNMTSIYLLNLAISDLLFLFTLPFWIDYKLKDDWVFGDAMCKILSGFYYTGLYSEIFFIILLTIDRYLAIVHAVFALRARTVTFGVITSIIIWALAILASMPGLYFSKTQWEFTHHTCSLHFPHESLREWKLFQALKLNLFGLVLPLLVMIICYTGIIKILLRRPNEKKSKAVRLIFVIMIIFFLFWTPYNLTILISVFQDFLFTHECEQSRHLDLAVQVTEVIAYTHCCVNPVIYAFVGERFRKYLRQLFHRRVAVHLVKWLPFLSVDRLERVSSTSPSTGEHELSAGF
Procedure, shortened: (§3)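 CHO cells stably expressing the named chemokine receptor were incubated with the [125I]-labelled ligand (RANTES for CCR5 and CCR1, eotaxin for CCR3, TARC for CCR4) and varying compound concentrations. IC50 for inhibition of ligand binding is the mean of triplicate measurements.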

[32] = biological target: T3, C-C chemokine receptor type 3 (Homo sapiens, UniProt P51677); test: Displacement of [125I]eotaxin from CCR3 expressed in CHO cells; type: cell-based; procedure, shortened: as §3
T3 sequence (P51677 whole entry): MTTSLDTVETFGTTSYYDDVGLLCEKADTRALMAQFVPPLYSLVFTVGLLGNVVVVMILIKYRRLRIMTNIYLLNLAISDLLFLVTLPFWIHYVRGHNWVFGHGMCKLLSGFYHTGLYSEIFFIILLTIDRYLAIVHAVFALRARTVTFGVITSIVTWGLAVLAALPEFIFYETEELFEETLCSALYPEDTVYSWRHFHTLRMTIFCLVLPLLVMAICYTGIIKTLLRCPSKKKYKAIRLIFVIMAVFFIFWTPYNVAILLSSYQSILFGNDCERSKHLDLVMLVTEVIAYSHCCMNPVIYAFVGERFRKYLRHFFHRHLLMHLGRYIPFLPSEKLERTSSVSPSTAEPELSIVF

[33] = biological target: T4, C-C chemokine receptor type 4 (Homo sapiens, UniProt P51679); test: Displacement of [125I]TARC from CCR4 expressed in CHO cells; type: cell-based; procedure, shortened: as §3
T4 sequence (P51679 whole entry): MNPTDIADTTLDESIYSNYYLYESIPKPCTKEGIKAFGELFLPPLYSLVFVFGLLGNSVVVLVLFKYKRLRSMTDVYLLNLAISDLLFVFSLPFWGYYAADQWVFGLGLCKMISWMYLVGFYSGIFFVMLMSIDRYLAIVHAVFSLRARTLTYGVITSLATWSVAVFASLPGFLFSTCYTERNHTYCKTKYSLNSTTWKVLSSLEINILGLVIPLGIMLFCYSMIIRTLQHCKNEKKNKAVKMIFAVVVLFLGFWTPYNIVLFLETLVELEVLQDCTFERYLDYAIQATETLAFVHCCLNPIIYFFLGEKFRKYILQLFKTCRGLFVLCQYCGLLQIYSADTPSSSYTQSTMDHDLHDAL

[34] = biological target: T5, C-C chemokine receptor type 7 (Homo sapiens, UniProt P32248); test: Displacement of [125I]MIP-3beta from CCR7 expressed in CHO cells; type: cell-based
T5 sequence (P32248 whole entry): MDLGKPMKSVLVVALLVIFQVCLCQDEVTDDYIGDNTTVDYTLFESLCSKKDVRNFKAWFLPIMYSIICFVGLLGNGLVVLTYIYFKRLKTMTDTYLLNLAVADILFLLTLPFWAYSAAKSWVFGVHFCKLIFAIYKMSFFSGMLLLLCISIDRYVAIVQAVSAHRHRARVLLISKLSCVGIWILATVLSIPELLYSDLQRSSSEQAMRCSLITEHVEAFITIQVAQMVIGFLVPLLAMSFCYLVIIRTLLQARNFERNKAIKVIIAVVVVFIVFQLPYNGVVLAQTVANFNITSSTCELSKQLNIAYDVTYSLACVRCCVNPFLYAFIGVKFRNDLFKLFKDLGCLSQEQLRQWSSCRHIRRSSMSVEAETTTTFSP
Procedure, shortened: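 CHO cells stably expressing CCR7, run in the same way as the CCR5 binding assay. Binding of [¹²⁵I]-MIP-3β was measured across a range of test compound concentrations. IC50 is the concentration that inhibits ligand binding by 50%, reported as the mean of triplicate measurements.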

## CCCCOCCOc1ccc(-c2ccc3c(c2)/C=C(/C(=O)Nc2ccc([S@@+]([O-])Cc4cncn4CCC)cc2)CCCCN3CC(C)C)cc1
[1]
  IC90: 19 nM
[2]
  IC50: 6.8 nM

## CCCCOCCOc1ccc(-c2ccc3c(c2)/C=C(/C(=O)Nc2ccc([S@@+]([O-])Cc4nncn4CCC)cc2)CCCN3CCC)cc1
[2]
  IC50: 2.2 nM

## CCCCOCCOc1ccc(-c2ccc3c(c2)/C=C(/C(=O)Nc2ccc([S@@+]([O-])Cc4cncn4CCC)cc2)CCCN3CCC)cc1
[2]
  IC50: 1.7 nM
[3]
  inhibition: 72%

## CCCCOCCOc1ccc(-c2ccc3c(c2)/C=C(/C(=O)Nc2ccc([S@@+]([O-])Cc4cncn4CCC)cc2)CCCN3CC(C)C)cc1.CS(=O)(=O)O [CENICRIVIROC MESYLATE]
[4]
  IC50: 0.07 nM
  IC90: 0.31 nM
[5]
  IC50: 0.049 nM
  IC90: 0.16 nM
[6]
  IC50: 0.087 nM
  IC90: 0.36 nM
[7]
  IC50: 0.089 nM
  IC90: 0.32 nM
[8]
  IC50: 0.024 nM
  IC90: 0.13 nM
[1]
  IC90: 0.81 nM
[9]
  IC50: 0.043 nM
  IC90: 0.19 nM
[10]
  concentration at 5 min: 8020 ng/mL
[11]
  concentration at 5 min: 2320 ng/mL
[12]
  concentration at 5 min: 3110 ng/mL
[13]
  AUC(0-t) at 24 h: 7610 ng·h/mL
[14]
  AUC(0-t) at 24 h: 2310 ng·h/mL
[15]
  AUC(0-t) at 24 h: 1450 ng·h/mL
[16]
  half-life: 291 min
[17]
  half-life: 302 min
[18]
  half-life: 365 min
[19]
  Cmax: 485 ng/mL
[20]
  Cmax: 570 ng/mL
[21]
  Tmax: 1.3 h
[22]
  Tmax: 2.7 h
[23]
  Tmax: 2 h
[24]
  Cmax: 116 ng/mL
[25]
  AUC(0-t) at 24 h: 2320 ng·h/mL
[26]
  AUC(0-t) at 24 h: 6010 ng·h/mL
[27]
  AUC(0-t) at 24 h: 670 ng·h/mL
[28]
  bioavailability: 10.2%
[29]
  bioavailability: 88.5%
[30]
  bioavailability: 15.6%
[31]
  IC50: > 10 µM
[32]
  IC50: 2400 nM
[33]
  IC50: 1100 nM
[34]
  IC50: > 10 µM

## CCCCOCCOc1ccc(-c2ccc3c(c2)C=C(C(=O)Nc2ccc([S+]([O-])Cc4cncn4CCC)cc2)CCN3CC(C)C)cc1 (configuration not stated)
[1]
  IC90: 860 nM
[2]
  IC50: 1.9 nM

## CCCCOCCOc1ccc(-c2ccc3c(c2)/C=C(/C(=O)Nc2ccc([S@@+]([O-])Cc4cncn4CCC)cc2)CCCN3Cc2cnn(C)c2)cc1
[1]
  IC90: 11 nM
[2]
  IC50: 1.7 nM

## CCCCOCCOc1ccc(-c2ccc3c(c2)/C=C(/C(=O)Nc2ccc([S@@+]([O-])Cc4cncn4CCC)cc2)CCCCCN3CC(C)C)cc1
[2]
  IC50: 67 nM

## CCCCOCCOc1ccc(-c2ccc3c(c2)/C=C(/C(=O)Nc2ccc([S@@+]([O-])Cc4nncn4CCC)cc2)CCCN3CC(C)C)cc1
[1]
  IC90: 10 nM
[2]
  IC50: 2.4 nM

## CCCCOCCOc1ccc(-c2ccc3c(c2)/C=C(/C(=O)Nc2ccc([S@@+]([O-])Cc4cncn4CCC)cc2)CCCCN3CCC)cc1
[2]
  IC50: 4.7 nM

## CCCCOCCOc1ccc(-c2ccc3c(c2)/C=C(/C(=O)Nc2ccc([S@@+]([O-])Cc4cncn4CCC)cc2)CCCCCN3CCC)cc1
[2]
  IC50: 25 nM
